Assay results taken from ChEMBL document CHEMBL4689842, “EUbOPEN Chemogenomics Library wave 1” (2021).

Tested on: HEK-293T
Assay: Multiplex assay against HEK293T;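 for Population Tubulin-Different-Phenotype (%): share of the cells with healthy nuclei that show this phenotype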
Assay type: toxicity, cell-based
Conditions: human
Summary of the method: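 At seeding, live cells were stained with Hoechst33342, BioTracker Green Microtubule Cytoskeleton Dye, MitoTracker Red and Annexin V Alexa Fluor 680. After compound addition they were imaged on a CQ1 microscope at 37°C and 5% CO2, and CellPathfinder machine-learning gating sorted them into Hoechst high-intensity objects or normal cells, with normal cells further split into healthy, pyknosed or fragmented nuclei and pyknosed cells into mitotic or apoptotic. Tubulin, mitochondrial-mass and membrane-permeability phenotypes are given as per cents of cells with healthy nuclei.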

[1] = 12 h, 1 µM, compound concentration 1 uM, replicate 1
[2] = 12 h, 1 µM, compound concentration 1 uM, replicate 2
[3] = 12 h, 10 µM, compound concentration 10 uM, replicate 1
[4] = 12 h, 10 µM, compound concentration 10 uM, replicate 2
[5] = 24 h, 1 µM, compound concentration 1 uM, replicate 1
[6] = 24 h, 1 µM, compound concentration 1 uM, replicate 2
[7] = 24 h, 10 µM, compound concentration 10 uM, replicate 1
[8] = 24 h, 10 µM, compound concentration 10 uM, replicate 2
[9] = 48 h, 1 µM, compound concentration 1 uM, replicate 1
[10] = 48 h, 1 µM, compound concentration 1 uM, replicate 2
[11] = 48 h, 10 µM, compound concentration 10 uM, replicate 1
[12] = 48 h, 10 µM, compound concentration 10 uM, replicate 2

## O=C1NC(=O)C(c2cnc3ccccn23)=C1c1cn2c3c(cc(F)cc13)CN(C(=O)N1CCCCC1)CC2 [LY-2090314]
[1]
  Population Apoptotic (%): 46%
  Population Fragmented Nuclei (%): 8%
  Population Healthy Nuclei (%): 18%
  Population Hoechst High Intensity Objects (%): 16%
  Population Membrane Permeable-Phenotype (%): 10%
  Population Mitochondria Different-Phenotype (%): 93%
  Population Mitotic Cells (%): 53%
  Population Normal (%): 83%
  Population Pyknosed Nuclei (%): 73%
  Population Tubulin-Different-Phenotype (%): 89%
  Total Cell Count: 191
[2]
  Population Apoptotic (%): 26%
  Population Fragmented Nuclei (%): 6%
  Population Healthy Nuclei (%): 31%
  Population Hoechst High Intensity Objects (%): 7%
  Population Membrane Permeable-Phenotype (%): 16%
  Population Mitochondria Different-Phenotype (%): 51%
  Population Mitotic Cells (%): 73%
  Population Normal (%): 92%
  Population Pyknosed Nuclei (%): 62%
  Population Tubulin-Different-Phenotype (%): 61%
  Total Cell Count: 210
[3]
  Population Apoptotic (%): 76%
  Population Fragmented Nuclei (%): 8%
  Population Healthy Nuclei (%): 18%
  Population Hoechst High Intensity Objects (%): 17%
  Population Membrane Permeable-Phenotype (%): 0%
  Population Mitochondria Different-Phenotype (%): 100%
  Population Mitotic Cells (%): 23%
  Population Normal (%): 82%
  Population Pyknosed Nuclei (%): 73%
  Population Tubulin-Different-Phenotype (%): 96%
  Total Cell Count: 186
[4]
  Population Apoptotic (%): 58%
  Population Fragmented Nuclei (%): 6%
  Population Healthy Nuclei (%): 5%
  Population Hoechst High Intensity Objects (%): 8%
  Population Membrane Permeable-Phenotype (%): 14%
  Population Mitochondria Different-Phenotype (%): 85%
  Population Mitotic Cells (%): 41%
  Population Normal (%): 91%
  Population Pyknosed Nuclei (%): 87%
  Population Tubulin-Different-Phenotype (%): 85%
  Total Cell Count: 135
[5]
  Population Apoptotic (%): 53%
  Population Fragmented Nuclei (%): 13%
  Population Healthy Nuclei (%): 26%
  Population Hoechst High Intensity Objects (%): 17%
  Population Membrane Permeable-Phenotype (%): 6%
  Population Mitochondria Different-Phenotype (%): 93%
  Population Mitotic Cells (%): 46%
  Population Normal (%): 82%
  Population Pyknosed Nuclei (%): 59%
  Population Tubulin-Different-Phenotype (%): 79%
  Total Cell Count: 198
[6]
  Population Apoptotic (%): 29%
  Population Fragmented Nuclei (%): 5%
  Population Healthy Nuclei (%): 44%
  Population Hoechst High Intensity Objects (%): 6%
  Population Membrane Permeable-Phenotype (%): 8%
  Population Mitochondria Different-Phenotype (%): 42%
  Population Mitotic Cells (%): 70%
  Population Normal (%): 93%
  Population Pyknosed Nuclei (%): 50%
  Population Tubulin-Different-Phenotype (%): 66%
  Total Cell Count: 256
[7]
  Population Apoptotic (%): 86%
  Population Healthy Nuclei (%): 38%
  Population Hoechst High Intensity Objects (%): 14%
  Population Membrane Permeable-Phenotype (%): 1%
  Population Mitotic Cells (%): 13%
  Population Normal (%): 85%
  Population Pyknosed Nuclei (%): 52%
  Total Cell Count: 187
[8]
  Population Apoptotic (%): 77%
  Population Fragmented Nuclei (%): 8%
  Population Healthy Nuclei (%): 30%
  Population Hoechst High Intensity Objects (%): 8%
  Population Membrane Permeable-Phenotype (%): 2%
  Population Mitochondria Different-Phenotype (%): 100%
  Population Mitotic Cells (%): 22%
  Population Normal (%): 91%
  Population Pyknosed Nuclei (%): 61%
  Population Tubulin-Different-Phenotype (%): 95%
  Total Cell Count: 148
[9]
  Population Apoptotic (%): 52%
  Population Fragmented Nuclei (%): 15%
  Population Healthy Nuclei (%): 39%
  Population Hoechst High Intensity Objects (%): 14%
  Population Membrane Permeable-Phenotype (%): 1%
  Population Mitochondria Different-Phenotype (%): 67%
  Population Mitotic Cells (%): 47%
  Population Normal (%): 85%
  Population Pyknosed Nuclei (%): 44%
  Population Tubulin-Different-Phenotype (%): 73%
  Total Cell Count: 230
[10]
  Population Apoptotic (%): 29%
  Population Fragmented Nuclei (%): 3%
  Population Healthy Nuclei (%): 68%
  Population Hoechst High Intensity Objects (%): 8%
  Population Membrane Permeable-Phenotype (%): 12%
  Population Mitochondria Different-Phenotype (%): 24%
  Population Mitotic Cells (%): 70%
  Population Normal (%): 91%
  Population Pyknosed Nuclei (%): 27%
  Population Tubulin-Different-Phenotype (%): 57%
  Total Cell Count: 309
[11]
  Population Apoptotic (%): 80%
  Population Fragmented Nuclei (%): 11%
  Population Hoechst High Intensity Objects (%): 12%
  Population Membrane Permeable-Phenotype (%): 0%
  Population Mitochondria Different-Phenotype (%): 99%
  Population Mitotic Cells (%): 19%
  Population Normal (%): 87%
  Population Pyknosed Nuclei (%): 23%
  Total Cell Count: 200
[12]
  Population Apoptotic (%): 78%
  Population Fragmented Nuclei (%): 7%
  Population Healthy Nuclei (%): 65%
  Population Hoechst High Intensity Objects (%): 5%
  Population Membrane Permeable-Phenotype (%): 5%
  Population Mitochondria Different-Phenotype (%): 95%
  Population Mitotic Cells (%): 21%
  Population Normal (%): 94%
  Population Pyknosed Nuclei (%): 27%
  Population Tubulin-Different-Phenotype (%): 97%
  Total Cell Count: 159

## CNc1cc(Oc2cc(C(=O)Nc3cc(N4CCN(C)CC4)cc(C(F)(F)F)c3)ccc2C)ncn1
[1]
  Population Apoptotic (%): 79%
  Population Fragmented Nuclei (%): 14%
  Population Healthy Nuclei (%): 13%
  Population Hoechst High Intensity Objects (%): 20%
  Population Membrane Permeable-Phenotype (%): 0%
  Population Mitochondria Different-Phenotype (%): 96%
  Population Mitotic Cells (%): 20%
  Population Normal (%): 79%
  Population Pyknosed Nuclei (%): 72%
  Population Tubulin-Different-Phenotype (%): 89%
  Total Cell Count: 263
[2]
  Population Apoptotic (%): 41%
  Population Fragmented Nuclei (%): 8%
  Population Healthy Nuclei (%): 21%
  Population Hoechst High Intensity Objects (%): 6%
  Population Membrane Permeable-Phenotype (%): 2%
  Population Mitochondria Different-Phenotype (%): 69%
  Population Mitotic Cells (%): 58%
  Population Normal (%): 93%
  Population Pyknosed Nuclei (%): 70%
  Population Tubulin-Different-Phenotype (%): 76%
  Total Cell Count: 213
[3]
  Population Apoptotic (%): 86%
  Population Fragmented Nuclei (%): 17%
  Population Healthy Nuclei (%): 3%
  Population Hoechst High Intensity Objects (%): 21%
  Population Membrane Permeable-Phenotype (%): 0%
  Population Mitochondria Different-Phenotype (%): 100%
  Population Mitotic Cells (%): 13%
  Population Normal (%): 78%
  Population Pyknosed Nuclei (%): 80%
  Population Tubulin-Different-Phenotype (%): 83%
  Total Cell Count: 256
[4]
  Population Apoptotic (%): 98%
  Population Fragmented Nuclei (%): 5%
  Population Healthy Nuclei (%): 4%
  Population Hoechst High Intensity Objects (%): 14%
  Population Mitotic Cells (%): 1%
  Population Normal (%): 85%
  Population Pyknosed Nuclei (%): 89%
  Population Tubulin-Different-Phenotype (%): 60%
  Total Cell Count: 127
[5]
  Population Apoptotic (%): 73%
  Population Fragmented Nuclei (%): 18%
  Population Healthy Nuclei (%): 12%
  Population Hoechst High Intensity Objects (%): 21%
  Population Membrane Permeable-Phenotype (%): 0%
  Population Mitochondria Different-Phenotype (%): 96%
  Population Mitotic Cells (%): 26%
  Population Normal (%): 78%
  Population Pyknosed Nuclei (%): 69%
  Population Tubulin-Different-Phenotype (%): 81%
  Total Cell Count: 269
[6]
  Population Apoptotic (%): 41%
  Population Fragmented Nuclei (%): 12%
  Population Healthy Nuclei (%): 36%
  Population Hoechst High Intensity Objects (%): 5%
  Population Membrane Permeable-Phenotype (%): 1%
  Population Mitochondria Different-Phenotype (%): 63%
  Population Mitotic Cells (%): 58%
  Population Normal (%): 94%
  Population Pyknosed Nuclei (%): 51%
  Population Tubulin-Different-Phenotype (%): 70%
  Total Cell Count: 284
[7]
  Population Apoptotic (%): 88%
  Population Fragmented Nuclei (%): 15%
  Population Healthy Nuclei (%): 0%
  Population Hoechst High Intensity Objects (%): 26%
  Population Membrane Permeable-Phenotype (%): 0%
  Population Mitochondria Different-Phenotype (%): 100%
  Population Mitotic Cells (%): 11%
  Population Normal (%): 73%
  Population Pyknosed Nuclei (%): 84%
  Population Tubulin-Different-Phenotype (%): 100%
  Total Cell Count: 264
[8]
  Population Apoptotic (%): 97%
  Population Fragmented Nuclei (%): 6%
  Population Healthy Nuclei (%): 3%
  Population Hoechst High Intensity Objects (%): 18%
  Population Mitotic Cells (%): 2%
  Population Normal (%): 81%
  Population Pyknosed Nuclei (%): 89%
  Population Tubulin-Different-Phenotype (%): 75%
  Total Cell Count: 126
[9]
  Population Apoptotic (%): 68%
  Population Fragmented Nuclei (%): 24%
  Population Healthy Nuclei (%): 21%
  Population Hoechst High Intensity Objects (%): 18%
  Population Membrane Permeable-Phenotype (%): 1%
  Population Mitochondria Different-Phenotype (%): 76%
  Population Mitotic Cells (%): 31%
  Population Normal (%): 81%
  Population Pyknosed Nuclei (%): 54%
  Population Tubulin-Different-Phenotype (%): 74%
  Total Cell Count: 297
[10]
  Population Apoptotic (%): 40%
  Population Fragmented Nuclei (%): 14%
  Population Healthy Nuclei (%): 65%
  Population Hoechst High Intensity Objects (%): 4%
  Population Membrane Permeable-Phenotype (%): 6%
  Population Mitochondria Different-Phenotype (%): 25%
  Population Mitotic Cells (%): 59%
  Population Normal (%): 95%
  Population Pyknosed Nuclei (%): 19%
  Population Tubulin-Different-Phenotype (%): 51%
  Total Cell Count: 421
[11]
  Population Apoptotic (%): 91%
  Population Fragmented Nuclei (%): 32%
  Population Healthy Nuclei (%): 1%
  Population Hoechst High Intensity Objects (%): 29%
  Population Membrane Permeable-Phenotype (%): 0%
  Population Mitochondria Different-Phenotype (%): 100%
  Population Mitotic Cells (%): 8%
  Population Normal (%): 70%
  Population Pyknosed Nuclei (%): 66%
  Population Tubulin-Different-Phenotype (%): 33%
  Total Cell Count: 273
[12]
  Population Apoptotic (%): 98%
  Population Fragmented Nuclei (%): 7%
  Population Healthy Nuclei (%): 5%
  Population Hoechst High Intensity Objects (%): 26%
  Population Membrane Permeable-Phenotype (%): 20%
  Population Mitotic Cells (%): 1%
  Population Normal (%): 73%
  Population Pyknosed Nuclei (%): 87%
  Population Tubulin-Different-Phenotype (%): 80%
  Total Cell Count: 131
